The values below come from ChEMBL document CHEMBL1154846, “Micropeptins from an Israeli fishpond water bloom of the cyanobacterium Microcystis sp” (J Nat Prod, 2010).

The structures appear in SMILES notation. The source made the active and inactive calls. No cut-off for these calls is given here.

For assay [1], the target named is Chymotrypsin-like elastase family member 1 (Homo sapiens) (UniProt Q9UNI1). As to the kind of experiment: Inhibition of elastase after 20 mins. The gist of the method: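 Elastase stock 75 mg/mL in 0.2 M Tris-HCl, pH 8. Sample (1 mg/mL DMSO stock) preincubated with enzyme in buffer at 30 °C for 20 min. N-Suc-Ala-Ala-Ala-p-nitroanilide substrate (1 mg/mL stock in Tris buffer) then added. Kinetics read at 405 nm, 37 °C, for 20 min.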
Chain of Chymotrypsin-like elastase family member 1 (Homo sapiens) (Q9UNI1 whole entry): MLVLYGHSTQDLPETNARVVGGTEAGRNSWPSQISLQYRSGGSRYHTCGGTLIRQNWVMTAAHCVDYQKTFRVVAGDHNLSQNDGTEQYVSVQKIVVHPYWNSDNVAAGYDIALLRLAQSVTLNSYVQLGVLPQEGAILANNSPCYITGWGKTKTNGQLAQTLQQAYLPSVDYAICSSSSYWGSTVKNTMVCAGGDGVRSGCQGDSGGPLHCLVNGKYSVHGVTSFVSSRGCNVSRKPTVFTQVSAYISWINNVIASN

Assay [2] is described as follows: Inhibition of trypsin after 30 mins. The gist of the method:
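Trypsin stock 1 mg/mL in 0.05 M Tris-HCl/100 mM NaCl/1 mM CaCl2, pH 7.5. Sample (1 mg/mL DMSO stock) preincubated with enzyme at 37 °C for 10 min. BAPNA substrate (stock in 1:9 DMSO/Tris buffer) then added. Kinetics at 405 nm, 37 °C, for 30 min, giving IC50.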

A further assay addresses Prothrombin (Homo sapiens, UniProt P00734). As to the kind of experiment: Inhibition of thrombin after 20 mins. In a few lines:
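Thrombin in 0.2 M Tris-HCl, pH 8, preincubated with sample (DMSO, 1 mg/mL stock) at 25 °C for 5 min. Z-Gly-Pro-Arg-4MβNA substrate (0.5 mg/mL stock in Tris buffer) then added. Reaction kinetics read at 405 nm, 37 °C, for 20 min; IC50 reported.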

Assay [3] can be described thus: Inhibition of chymotrypsin after 30 mins. In a few lines: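 Commercial chymotrypsin, 10 mg/mL stock in 0.05 M Tris-HCl/100 mM NaCl/1 mM CaCl2, pH 7.5. Sample (1 mg/mL DMSO stock) preincubated with enzyme in buffer at 37 °C for 10 min. Suc-Gly-Gly-p-nitroanilide substrate (1 mg/mL stock in Tris buffer) then added. Reaction kinetics followed at 405 nm, 37 °C, for 30 min.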

One may read the IC50 as the point on the concentration scale where inhibition reaches its midpoint. High values mean weaker potency in that assay, low ones greater potency in that assay.

As for `CC[C@H](C)[C@@H]1NC(=O)[C@H](Cc2ccccc2)N(C)C(=O)[C@H]([C@@H](C)CC)N2C(=O)[C@H](CC[C@H]2OC)NC(=O)[C@H](CCCNC(=N)N)NC(=O)[C@@H](NC(=O)[C@@H](CO)OS(=O)(=O)O)[C@@H](C)OC1=O`, the outcome (in assay [1]; at Prothrombin; in assay [3]) was inactive. Besides, the IC50 in assay [2] amounted to 7.4 µM.
For `CC[C@H](C)[C@@H]1NC(=O)[C@H](Cc2ccccc2)N(C)C(=O)[C@H]([C@@H](C)CC)N2C(=O)[C@H](CC[C@H]2OC)NC(=O)[C@H](CCCNC(=N)N)NC(=O)[C@@H](N)[C@@H](C)OC1=O`, the outcome (in assay [1]; at Prothrombin; in assay [3]) was inactive.
Turning to `CC[C@H](C)[C@@H]1NC(=O)[C@H](Cc2ccccc2)N(C)C(=O)[C@H]([C@@H](C)CC)N2C(=O)[C@H](CC[C@H]2OC)NC(=O)[C@H](CCCNC(=N)N)NC(=O)[C@@H](NC(=O)[C@H](O)COS(=O)(=O)O)[C@@H](C)OC1=O`, the outcome (in assay [1]; on Prothrombin; in assay [3]) was inactive. Moreover, the IC50 in assay [2] is 1.5 µM.
With `CC[C@H](C)[C@@H]1NC(=O)[C@H](Cc2ccccc2)N(C)C(=O)[C@H]([C@@H](C)CC)N2C(=O)[C@H](CC[C@H]2O)NC(=O)[C@H](CCCNC(=N)N)NC(=O)[C@@H](NC(=O)[C@H](O)COS(=O)(=O)O)[C@@H](C)OC1=O` [CYANOPEPTOLIN S], the result (in assay [1]; at Prothrombin; in assay [3]) was inactive. The molecule also had an IC50 in assay [2] of 4.1 µM.
For the molecule `CC[C@H](C)[C@@H]1NC(=O)[C@H](Cc2ccccc2)N(C)C(=O)[C@H]([C@@H](C)CC)N2C(=O)[C@H](CC[C@H]2O)NC(=O)[C@H](CCCNC(=N)N)NC(=O)[C@@H](NC(=O)[C@@H](COS(=O)(=O)O)OS(=O)(=O)O)[C@@H](C)OC1=O` [CYANOPEPTOLIN SS], the result in assay [1] and in assay [3] was inactive. In assay [2], this molecule showed an IC50 of 2.9 µM.
Turning to `CC[C@H](C)[C@@H]1NC(=O)[C@H](Cc2ccccc2)N(C)C(=O)[C@H]([C@@H](C)CC)N2C(=O)[C@H](CC[C@H]2OC)NC(=O)[C@H](CCCNC(=N)N)NC(=O)[C@@H](NC(=O)[C@@H](COS(=O)(=O)O)OS(=O)(=O)O)[C@@H](C)OC1=O`, the outcome (in assay [1]; at Prothrombin; in assay [3]) was inactive. The molecule also registered an IC50 in assay [2] of 1.6 µM.
With `CC[C@H](C)[C@@H]1NC(=O)[C@H](Cc2ccccc2)N(C)C(=O)[C@H]([C@@H](C)CC)N2C(=O)[C@H](CC[C@H]2O)NC(=O)[C@H](CCCN=C(N)N)NC(=O)[C@@H](NC(=O)[C@@H](COS(=O)(=O)O)OS(=O)(=O)O)[C@@H](C)OC1=O` [CYANOPEPTOLIN SS], the 50% inhibitory concentration (IC50) against Prothrombin turned out to be 45.2 µM.
`CC[C@H](C)[C@@H]1NC(=O)[C@H](Cc2ccccc2)N(C)C(=O)[C@H]([C@@H](C)CC)N2C(=O)[C@H](CC[C@H]2O)NC(=O)[C@H](CCCNC(=N)N)NC(=O)[C@@H](NC(=O)[C@@H](CO)OS(=O)(=O)O)[C@@H](C)OC1=O`: the result (in assay [1]; at Prothrombin; in assay [3]) was inactive. In addition, the midpoint of inhibition in assay [2], the IC50, lay at 24.2 µM.
For the molecule `CC[C@H](C)[C@@H]1NC(=O)[C@H](Cc2ccccc2)N(C)C(=O)[C@H]([C@@H](C)CC)N2C(=O)[C@H](CC[C@H]2OC)NC(=O)[C@H](CCCNC(=N)N)NC(=O)[C@@H](NC(=O)[C@H](O)CO)[C@@H](C)OC1=O`, the result in assay [1] and in assay [3] was inactive. The IC50 in assay [2] was 0.6 µM; on Prothrombin, 52.9 µM.
On to `CC[C@H](C)[C@@H]1NC(=O)[C@H](Cc2ccccc2)N(C)C(=O)[C@H]([C@@H](C)CC)N2C(=O)[C@H](CC[C@H]2O)NC(=O)[C@H](CCCNC(=N)N)NC(=O)[C@@H](NC(=O)[C@H](O)CO)[C@@H](C)OC1=O`, for which the result (in assay [1]; on Prothrombin; in assay [3]) was inactive. Moreover, the IC50 in assay [2] was 2.6 µM.
